MC4R antagonist – human MC4R antagonism in cAMP assay. MC4R-expressing cells, MTII-stimulated cAMP, LANCE TR-FRET. inhibition, % at 6.5 µM. P32245. hit rate 0.48% among 360,000. AID 540295;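 active = inhibition above its plate's cutoff, the mean of tested wells on that plate plus 3 SD, cut at about 29% in these data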;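 note: 0% = Melanotan II alone and 100% = Melanotan II plus saturating MCL0020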
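Test system: U2OS cells stably expressing human melanocortin 4 receptor (MC4R); also added: Melanotan II challenge; compound: 6.5 µM single dose; timing: 30-min compound preincubation, 1-h Melanotan II challenge, 1-h detection, room temperature; signal: Eu-cAMP/anti-cAMP TR-FRET, emission 671 nm; repeats: one well per compound, no replicates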
Exocytosis inh – lytic granule exocytosis inhibition | TALL-104 LAMP-1 surface exposure, flow cytometry; cells stimulated with thapsigargin and PMA | inhibition, % at 10 µM | hit rate 0.66% among 360,000;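 active = inhibition above about 55%, limit read from the data; inconclusive = no clear call, values can overlap the other calls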
MC4R ag barr – agonists of human melanocortin 4 receptor (MC4R) beta-arrestin. P32245. U2OS MC4R beta-arrestin complementation, luminescence; percent of melanotan II response, DMSO zero. activation, % at 8.9 µM. hit rate 0.98% among 360,000;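 active = activation above a per-plate cutoff, the mean activation of sample wells on that plate plus 3 SD, cut at about 8% in these data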
Tb MetRS inh – Trypanosoma brucei MetRS inhibition | purified T. brucei MetRS, ATP depletion, Kinase-Glo luminescence | inhibition, % at 11.9 µM | hit rate 0.4% among 360,000 | AID 624268;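 active = inhibition above a per-plate cutoff of the control wells' mean inhibition plus 3 SD, cut at about 5.5% in these data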;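 note: 0% = DMSO wells median and 100% = median of wells with control inhibitor compound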
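Test system: purified T. brucei MetRS enzyme. Also added: ATP, methionine and E. coli bulk tRNA substrates. Compound: 11.9 µM single point. Schedule: 15 min enzyme-compound preincubation, 2 h reaction, 10 min detection, 25 °C. Signal: luciferase luminescence of residual ATP, Kinase-Glo. Evaluation: percent inhibition versus plate control medians. Controls: DMSO wells, low control.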
iPSC survival up – increases survival of single human iPS cells; hiPSC single-cell survival, ATPlite luminescence; 100% = ROCK inhibitor wells, 0% = DMSO; survival enhancement, % at 20 µM; hit rate 0.044% among 360,000; AID 602274; in the data active = survival enhancement above about 18%;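 note: cells exposed to compounds for 16 hours before the ATP read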
ABCB6 inh MLPCN – inhibitors of human ABC transporter ABCB6; Q9NP58; hit rate 0.19% among 360,000; K562-ABCB6 porphyrin accumulation, flow cytometry, 1 h; hits give low values; fluorescence ratio to DMSO, % at 10 µM;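 active = fluorescence ratio to DMSO below 75%, the collection mean minus 3 SD; inconclusive = too few cells collected in the well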;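 note: signal is porphyrin accumulated inside mitochondria; 100% equals median channel fluorescence of DMSO control wells; lower ratio means ABCB6 inhibition with less porphyrin fluorescence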
Target sequence (Q9NP58 whole entry, looked up): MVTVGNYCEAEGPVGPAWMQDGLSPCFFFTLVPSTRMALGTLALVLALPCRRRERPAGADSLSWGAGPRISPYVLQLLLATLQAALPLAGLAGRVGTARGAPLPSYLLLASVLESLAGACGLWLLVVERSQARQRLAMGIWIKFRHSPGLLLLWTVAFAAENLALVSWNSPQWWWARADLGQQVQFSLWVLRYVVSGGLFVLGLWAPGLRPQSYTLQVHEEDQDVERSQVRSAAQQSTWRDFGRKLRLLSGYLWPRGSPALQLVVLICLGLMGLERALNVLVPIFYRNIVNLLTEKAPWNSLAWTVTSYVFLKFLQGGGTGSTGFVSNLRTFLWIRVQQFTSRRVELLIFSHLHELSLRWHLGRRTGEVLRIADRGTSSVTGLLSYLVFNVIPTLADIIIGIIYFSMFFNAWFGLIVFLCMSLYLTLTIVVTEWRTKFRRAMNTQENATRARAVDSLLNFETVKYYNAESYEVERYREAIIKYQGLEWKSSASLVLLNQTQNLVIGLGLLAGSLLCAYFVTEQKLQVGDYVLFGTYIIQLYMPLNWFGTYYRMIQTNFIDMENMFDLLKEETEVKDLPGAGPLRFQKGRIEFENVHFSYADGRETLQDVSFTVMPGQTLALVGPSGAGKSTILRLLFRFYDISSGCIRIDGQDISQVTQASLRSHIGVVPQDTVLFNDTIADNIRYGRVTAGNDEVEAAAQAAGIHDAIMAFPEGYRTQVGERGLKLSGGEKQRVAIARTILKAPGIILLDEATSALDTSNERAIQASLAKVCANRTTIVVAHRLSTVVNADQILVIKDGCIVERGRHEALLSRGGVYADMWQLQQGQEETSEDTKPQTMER
Starred values were filed as active, the others as inactive; u = inconclusive; x = no result given. Only some compounds are listed: those with a hit (about 2.6% of all), similar ones and a draw of the others.

SMILES	MC4R antagonist	Exocytosis inh	MC4R ag barr	Tb MetRS inh	iPSC survival up	ABCB6 inh MLPCN
CC(C)[C@@H]1CC[C@@H](C)C[C@H]1OC(=O)C[n+]1cc(-c2ccc(Cl)cc2)n2c1CCCCC2	3.7	19.7	58.7*	0.1	-0.8	92.0
CC(=O)OCC(=O)C1(O)CCC2C3CC(C)C4=CC(=O)C=CC4(C)C3=CCC21C (stereo unspecified)	3.1	-1.0	-1.9	-0.2	0.0	96.0
CC(=O)C(C(C)=O)c1c(Cl)c(O)c(O)c2c(C(=O)c3ccccc3)coc12	0.7	91.0*	-0.9	-0.6	0.0	88.0
O=[N+]([O-])c1cccc2ccc(/C=C/c3ccc(F)cc3)nc12	-1.5	0.4	7.2	-0.6	3.1	101.0
CC(C)C(=O)N(Nc1nc2ccccc2s1)C(=O)C(C)C	4.5	-2.1	-0.4	0.0	-1.2	101.0
CC(=O)Nc1ccc(NC(=O)CN(c2ccc(C34CC5CC(CC(C5)C3)C4)cc2)S(C)(=O)=O)cc1	9.5	5.8	11.4*	0.4	0.8	98.0
O=C(NCc1ccc2c(c1)OCO2)c1nc(S(=O)(=O)Cc2ccccc2F)ncc1Cl	0.2	35.8	-5.6	0.2	-0.5	103.0
Cc1cc(C)cc(N(C(=O)C(F)(F)F)C(C(=O)NC2CCCCC2)c2cccs2)c1 (stereo unspecified)	-3.3	-3.0	0.7	-0.5	-0.6	92.0
Cc1cccc(NC(=S)Nc2cccc(C)n2)n1	0.4	72.6*	-1.5	-1.9	-0.6	95.0
CC(=O)c1sc(N/N=C\c2ccccc2O)nc1C	-6.1	-0.9	2.6	0.5	-2.4	98.0
Cc1cc(NC(=O)C2CC(=O)OC2c2ccccc2)no1 (stereo unspecified)	-2.1	-0.8	-0.3	-0.3	-0.1	74.0*
C=CCNC(=O)c1ccc(N(C)S(=O)(=O)c2ccc(OC)cc2)cc1	3.2	4.9	1.1	-0.8	0.6	61.0*
COC(=O)c1ccc(Oc2nc(SC)nc(N(C)C)n2)cc1	-0.9	-1.9	0.9	-0.1	-0.4	99.0
O=C(CNc1ccccc1-c1ccccc1)NCc1ccccc1	2.4	2.6	-0.6	-0.3	1.6	98.0
Cc1ccccc1N(C(=O)c1snc(C(N)=O)c1N)C(C(=O)NCc1ccccc1)c1ccc(O)cc1 (stereo unspecified)	28.5	63.6*	1.7	-0.3	0.2	99.0
O=C1/C(=C/c2ccccc2[N+](=O)[O-])COc2ccccc21	7.5	83.8*	-3.9	-0.3	-1.4	100.0
Cc1cccc(N(Cc2cc(=O)[nH]c3ccccc23)C(=O)CCl)c1	-0.5	1.7	3.8	-0.7	-0.5	100.0
O=C1C=CC2(O[C@H](c3ccccc3)[C@@H](c3ccccc3)O2)[C@H](Sc2ccccc2O)C1	28.4	102.5*	-2.6	-0.4	1.2	105.0
CCCCCCCCSC1=CC(=O)C(OC)=C(OC)C1=O	-5.3	113.8*	-1.2	-0.1	-3.2	93.0
COc1cc2c(cc1OC)C(c1cc(Br)ccc1F)N(C(=O)CCl)CC2 (stereo unspecified)	-14.7	2.7	1.6	-0.3	20.6*	98.0
O=C(CSc1nc2ccccc2n1S(=O)(=O)c1cccc([N+](=O)[O-])c1)NCCc1ccccc1	3.0	11.8	9.4*	-0.3	1.0	90.0
CC1CCC(C(C)C)C(OC(=O)COC(=O)c2ccc(N)cc2)C1 (stereo unspecified)	7.6	-1.5	1.2	-0.7	1.9	100.0
O=c1[nH]cnc2onc(-c3ccc(F)cc3)c12	-0.8	-6.7	-1.2	-0.8	-0.3	96.0
Cc1ccc(S(=O)(=O)N2CCN(C(=O)/C=C/c3ccccc3)CC2)cc1C	11.2	19.1	-1.9	0.0	-0.3	96.0
O=C(O)c1ccc(-c2nc(-c3ccc(Cl)c(Cl)c3)cs2)cc1	31.2*	2.7	-2.1	-0.2	0.3	109.0
SMILES	MC4R antagonist	Exocytosis inh	MC4R ag barr	Tb MetRS inh	iPSC survival up	ABCB6 inh MLPCN
O=C(Nc1cc(C(F)(F)F)ccc1N1CCCCC1)C1=COCCO1	10.8	22.2	-1.6	-0.3	0.4	101.0
CCOC(=O)c1ccc(NC(=O)COc2ccccc2CNCCc2ccccc2)cc1	3.4	69.4*	5.4	0.0	-2.7	105.0
CC(=O)CCc1oc2ccc(NC(C)=O)cc2c1-c1ccc(C)o1	9.7	29.6	-2.8	-0.1	0.5	111.0
COC(=O)CC1SC(=O)NC1=Nc1ccc(OC)cc1 (stereo unspecified)	1.1	25.1	0.5	-0.5	-2.1	192.0
COC(=O)c1ccc(/C=C2\SC(=S)N(CCCC(=O)NCCCN3CCOCC3)C2=O)cc1	19.5	78.0*	1.9	-0.5	0.0	98.0
Cc1cccc(C(=O)Oc2ccccc2/C=N/Nc2ccc([N+](=O)[O-])cc2)c1	8.9	-2.6	9.2*	-0.2	2.5	108.0
CCN(CC)S(=O)(=O)c1ccc(/C=C/C(=O)NC2CCCCC2)cc1	5.8	-3.9	-0.9	-0.3	-0.3	98.0
Clc1ccccc1C(c1ccccc1)(c1ccccc1)n1ccnc1	18.1	9.4	0.1	0.0	4.6	101.0
CS(=O)(=O)c1nc(-c2ccccc2)cc(C(F)(F)F)n1	16.4	74.4*	-3.3	0.1	-1.9	98.0
CCOC(=O)N1CCC2(CC1)C(C(=O)C13CC4CC(CC(C4)C1)C3)C2(C#N)C#N (stereo unspecified)	-2.4	71.3*	-2.5	0.0	1.0	101.0
COCCNc1nc(Oc2cccc(NC(C)=O)c2)c2sc(-c3ccccc3)cc2n1	22.8	47.4	9.1*	-0.4	-2.1	90.0
COc1ccccc1NC(=O)c1cc2ccccc2o1	2.1	-1.8	0.0	-0.4	-2.6	117.0
CCN1CCN(c2ncnc3scc(-c4ccc(C)c(C)c4)c23)CC1	14.2	82.3*	1.5	-0.5	0.1	98.0
CCCCn1c(NC(=O)c2ccccc2Cl)c(C#N)c2nc3ccccc3nc21	5.6	63.4*	3.8	5.2	-1.0	91.0
O=C(CCCSc1nc2ccccc2[nH]1)NC(c1ccccc1)c1ccccc1	2.0	7.5	-0.6	0.1	-1.2	95.0
CCOc1cccc(-c2c(C(=O)N/N=C/c3ccc(Br)cc3)nnn2-c2nonc2N)c1	8.9	13.0	-2.9	0.2	0.0	100.0
CC1(C(=O)Nc2ccc3ccccc3c2)CCC(=O)N1C1CCN(Cc2ccccc2)CC1 (stereo unspecified)	x	-0.5	x	-0.5	-1.5	94.0
Cc1ccc(NC(=O)COC(=O)c2ccc(-n3nc(C)cc3C)cc2)c(F)c1	-7.2	-0.9	8.6*	-0.3	-0.4	85.0

Compound activity deposited in PubChem BioAssay by several laboratories.
